From PMC3787871 (Bioorganic & medicinal chemistry letters, 2008)
“Also recorded” adds a separate entry of the source. Blank lines part the entries; values can stand above or below the compound they belong to.

Assays:
mGluR4 [1] = target: T1, mGluR4 (Homo sapiens, UniProt Q14833); assay: Potentiation of an EC20 of glutamate in human mGluR4/Gqi5 CHO cells; format: cell-based; settings: for loss in potency relative to 6: mGluR4 PAM EC50 versus re-synthesized 6; for mGluR4 PAM activity (in words): potentiation of EC20 glutamate, mGluR4/Gqi5 CHO cells
T1 sequence (Q14833 33-912): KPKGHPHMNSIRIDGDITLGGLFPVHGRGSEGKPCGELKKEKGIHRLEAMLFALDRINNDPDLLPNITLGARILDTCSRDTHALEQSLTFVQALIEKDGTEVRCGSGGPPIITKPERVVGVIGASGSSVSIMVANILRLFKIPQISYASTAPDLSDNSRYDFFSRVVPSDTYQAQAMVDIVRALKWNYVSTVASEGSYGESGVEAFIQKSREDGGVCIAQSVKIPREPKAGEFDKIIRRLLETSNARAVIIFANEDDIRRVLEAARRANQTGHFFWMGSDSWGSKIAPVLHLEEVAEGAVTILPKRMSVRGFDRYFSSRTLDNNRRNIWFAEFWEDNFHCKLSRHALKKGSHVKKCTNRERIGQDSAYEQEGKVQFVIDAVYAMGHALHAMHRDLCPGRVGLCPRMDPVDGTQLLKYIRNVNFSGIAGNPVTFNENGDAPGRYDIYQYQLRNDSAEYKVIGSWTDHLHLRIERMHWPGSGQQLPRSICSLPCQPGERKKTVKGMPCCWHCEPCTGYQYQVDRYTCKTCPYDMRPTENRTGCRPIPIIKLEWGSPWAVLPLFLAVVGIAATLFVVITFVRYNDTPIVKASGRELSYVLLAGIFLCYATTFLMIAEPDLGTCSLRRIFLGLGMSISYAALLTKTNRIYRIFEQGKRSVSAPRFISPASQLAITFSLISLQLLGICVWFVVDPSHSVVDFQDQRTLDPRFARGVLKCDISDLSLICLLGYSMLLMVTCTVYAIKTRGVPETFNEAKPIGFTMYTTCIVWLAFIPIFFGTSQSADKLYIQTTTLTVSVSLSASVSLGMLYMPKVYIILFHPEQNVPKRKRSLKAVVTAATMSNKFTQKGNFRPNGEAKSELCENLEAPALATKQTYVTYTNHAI

mGluR1 [2] = target: T2, mGluR1 (Homo sapiens, UniProt Q13255); settings: cited from earlier work
T2 sequence (Q13255 19-1194): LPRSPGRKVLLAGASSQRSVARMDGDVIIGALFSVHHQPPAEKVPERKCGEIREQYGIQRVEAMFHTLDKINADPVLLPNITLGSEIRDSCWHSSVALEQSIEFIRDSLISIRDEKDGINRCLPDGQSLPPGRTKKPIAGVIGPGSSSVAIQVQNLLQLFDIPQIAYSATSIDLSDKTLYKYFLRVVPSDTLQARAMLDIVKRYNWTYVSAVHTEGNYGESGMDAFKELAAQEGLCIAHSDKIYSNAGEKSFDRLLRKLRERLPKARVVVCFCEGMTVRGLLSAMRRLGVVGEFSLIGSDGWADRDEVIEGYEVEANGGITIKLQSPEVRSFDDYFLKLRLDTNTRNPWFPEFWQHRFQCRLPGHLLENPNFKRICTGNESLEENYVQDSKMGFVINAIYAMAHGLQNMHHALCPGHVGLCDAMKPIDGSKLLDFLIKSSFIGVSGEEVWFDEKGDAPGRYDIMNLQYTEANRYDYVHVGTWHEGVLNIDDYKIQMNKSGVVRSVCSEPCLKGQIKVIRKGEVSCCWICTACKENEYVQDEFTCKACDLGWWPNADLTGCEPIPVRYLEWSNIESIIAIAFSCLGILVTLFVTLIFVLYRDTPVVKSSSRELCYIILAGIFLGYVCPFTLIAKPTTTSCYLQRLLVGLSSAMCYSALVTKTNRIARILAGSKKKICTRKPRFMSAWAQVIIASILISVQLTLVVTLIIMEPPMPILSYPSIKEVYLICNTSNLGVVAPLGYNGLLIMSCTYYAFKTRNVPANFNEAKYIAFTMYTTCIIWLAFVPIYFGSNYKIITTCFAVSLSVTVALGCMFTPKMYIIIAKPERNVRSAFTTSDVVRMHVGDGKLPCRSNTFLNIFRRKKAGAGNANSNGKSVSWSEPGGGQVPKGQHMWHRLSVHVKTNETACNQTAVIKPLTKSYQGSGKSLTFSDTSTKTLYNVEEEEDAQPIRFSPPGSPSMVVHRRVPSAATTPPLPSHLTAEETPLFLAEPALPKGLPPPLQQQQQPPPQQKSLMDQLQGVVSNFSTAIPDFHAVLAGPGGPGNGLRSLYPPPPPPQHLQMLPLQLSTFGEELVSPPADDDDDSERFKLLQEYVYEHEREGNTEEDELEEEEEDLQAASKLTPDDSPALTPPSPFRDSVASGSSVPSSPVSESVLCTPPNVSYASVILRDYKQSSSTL

mGluR4 [3] = settings: cited from earlier work; for EC50: mGluR4 PAM
[4] = system: preclinical Parkinson's disease models; settings: cited from earlier work
mGluR4 [5] = settings: cited from earlier work
mGluR4 [6] = target: T1, mGluR4; format: cell-based; settings: at 30 μM compound
How it was run: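 Human mGluR4 co-expressed with chimeric Gqi5 in CHO cells. Glutamate concentration–response curves run with and without 30 μM test compound; fold shift taken as the leftward displacement of the glutamate curve. Responses expressed as % of maximal glutamate response. Average of at least three independent determinations, each in triplicate.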

mGluRs = assay: Selectivity screen across the mGluRs; format: cell-based
mGluR8 = mGluR8 (Homo sapiens, UniProt O00222); assay: EC20 activation assay, mGluR8; format: cell-based; settings: at 30 μM
mGluR8, sequence (O00222 34-908, species assumed): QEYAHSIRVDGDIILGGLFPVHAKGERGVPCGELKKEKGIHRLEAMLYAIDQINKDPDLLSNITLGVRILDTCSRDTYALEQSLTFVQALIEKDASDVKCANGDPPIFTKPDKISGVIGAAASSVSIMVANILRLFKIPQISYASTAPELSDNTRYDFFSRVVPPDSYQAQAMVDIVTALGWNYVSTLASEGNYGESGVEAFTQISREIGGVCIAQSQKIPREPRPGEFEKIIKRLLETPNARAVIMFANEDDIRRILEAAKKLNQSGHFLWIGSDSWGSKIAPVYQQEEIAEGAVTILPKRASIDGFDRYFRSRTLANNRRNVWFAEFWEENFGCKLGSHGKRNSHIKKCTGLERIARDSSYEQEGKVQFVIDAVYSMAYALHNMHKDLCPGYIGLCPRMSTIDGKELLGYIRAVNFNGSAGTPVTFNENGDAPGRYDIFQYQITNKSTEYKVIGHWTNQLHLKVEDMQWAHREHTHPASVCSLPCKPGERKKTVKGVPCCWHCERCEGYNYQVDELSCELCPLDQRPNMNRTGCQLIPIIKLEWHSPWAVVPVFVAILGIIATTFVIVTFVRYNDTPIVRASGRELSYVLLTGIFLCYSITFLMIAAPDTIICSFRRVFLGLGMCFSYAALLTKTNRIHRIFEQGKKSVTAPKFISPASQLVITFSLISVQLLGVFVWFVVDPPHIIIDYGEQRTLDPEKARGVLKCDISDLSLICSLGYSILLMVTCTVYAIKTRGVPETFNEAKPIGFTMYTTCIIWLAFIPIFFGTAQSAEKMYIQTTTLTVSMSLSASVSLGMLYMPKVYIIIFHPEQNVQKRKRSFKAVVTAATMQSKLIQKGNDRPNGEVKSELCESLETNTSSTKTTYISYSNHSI

mGluR1 [7] = target: T2, mGluR1; assay: mGluR1 antagonist activity; format: cell-based
mGluR4 [8] = target: T1, mGluR4; assay: Receptor activation in mGluR4/Gqi5 CHO cells in the absence of glutamate; format: cell-based; settings: no EC20 glutamate added
mGluR1 [9] = target: T2, mGluR1; assay: EC20 activation assay, mGluR1; format: cell-based; settings: at 30 μM

SMILES: Cc1ccc(-n2ncc3c(N4CCCC(C)C4)ncnc32)c(C)c1 (stereo not shown) [Compound 4]
mGluR1 antagonist activity (in words) (mGluR1 [2]): significant mGluR1 antagonist activity | IC50 (mGluR1 [2]; read-out: IC50 (full antagonist of mGluR1)): 2600 nM | fold shift of the glutamate response (mGluR4 [3]): 11.8 fold | EC50 (mGluR4 [3]): 5000 nM

SMILES: O=C(O)[C@H]1CCCC[C@H]1C(=O)Nc1cc(Cl)cc(Cl)c1 [Compound 5]
EC50 (mGluR4 [3]): 750 nM | efficacy in preclinical Parkinson's disease models [4]: displayed efficacy in preclinical Parkinson’s disease models | allosteric agonist activity (mGluR4 [5]): significant allosteric agonist activity

SMILES: Cc1ccc(N2C(=O)c3ccccc3NC2C(C)c2ccccc2)cc1 (stereo not shown) [Compound 7]
fold shift of the glutamate response curve (leftward) (mGluR4 [6]): 2.7 fold | EC50 (mGluR4 [1]): 1800 nM

SMILES: Cc1nc2ccccc2nc1N/N=C/c1ccc(O)cc1 [Compound 6, (E)-4-((2-(3-methylquinoxalin-2-yl)hydrazono)methyl) phenol]
antagonism of mGluRs (mGluRs; EC80 assay): not an antagonist of any mGluR | selectivity across the mGluRs (mGluRs; activation (EC20 glutamate potentiation) and inhibition (depression of EC80) assays): highly selective for mGluR4 | activation of mGluR8 (mGluR8): moderate activation | mGluR1 antagonist activity (mGluR1 [7]): devoid of mGluR1 antagonist activity; also recorded: did not exhibit mGluR1 antagonist activity | effect on mGluR4 in the absence of glutamate (mGluR4 [8]): no effect; also recorded: do not elicit receptor activation | activation of mGluR1 (mGluR1 [9]): moderate activation | EC50 (mGluR4 [1]): 650 nM | mGluR4 PAM activity (in words) (mGluR4 [1]): Concentration-dependent potentiation

SMILES: O=C(Nc1ccccc1)[C@]12C[C@H]1/C(=N\O)c1ccccc1O2 [PHCCC, N-phenyl-7-(hydroxyimino) cyclopropa(b)chromen-1a-carboxamide]
mGluR1 antagonist activity (in words) (mGluR1 [2]): significant mGluR1 antagonist activity

The next lines start with the values.

loss in potency relative to 6 (mGluR4 [1]): > 6 fold
SMILES: Cc1nc2ccccc2nc1N/N=C/c1ccccc1O [Compound 12b]

mGluR4 PAM activity (in words) (mGluR4 [1]): afforded mGluR4 PAM activity
SMILES: Cc1nc2ccccc2nc1N/N=C/c1ccc(F)cc1 [Compound 12c]

loss in potency relative to 6 (mGluR4 [1]): > 3 fold
SMILES: Cc1nc2ccccc2nc1N/N=C/c1cccc(O)c1 [Compound 12a]

mGluR4 PAM activity (in words) (mGluR4 [1]): afforded mGluR4 PAM activity
SMILES: Cc1nc2ccccc2nc1N/N=C/c1ccccc1 [Compound 12d]
